Reference: ChEMBL document CHEMBL1150387, “Development and experimental validation of a docking strategy for the generation of kinase-targeted libraries” (J Med Chem, 2008)

Tests used:
[1] = molecular target: Protein-tyrosine kinase 6 (Homo sapiens) (UniProt Q13882); test: Inhibition of Brk at 10 uM by HTRF assay relative to control
How it was run: (§1)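 HTRF kinase assay, one panel of kinases. Inhibitor stock 50 µM in 100% DMSO; tested at 10 µM. ATP and substrate at final levels near Km. Final buffer: 50 mM Hepes/NaOH pH 7.4, 40 µM Na3VO4, 0.005% Tween-20, 1 mM DTT, MnCl2 or MgCl2 at kinase-dependent levels. Started by adding ATP/substrate. Reaction run at room temperature, time varied by kinase. Detection mix in 50 mM Hepes pH 7.4, 0.1% BSA, 150 mM KF, incubated ≥1 h at room temperature. Activity expressed as % of uninhibited control; n=2.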

[2] = molecular target: Ribosomal protein S6 kinase alpha-3 (Homo sapiens) (UniProt P51812); test: Inhibition of RSK2 at 10 uM by HTRF assay relative to control; how it was run: as §1
[3] = molecular target: T1, Mitogen-activated protein kinase 12 (Homo sapiens) (UniProt P53778); test: Inhibition of p38-gamma at 10 uM by HTRF assay relative to control; how it was run: as §1
T1 sequence (whole entry): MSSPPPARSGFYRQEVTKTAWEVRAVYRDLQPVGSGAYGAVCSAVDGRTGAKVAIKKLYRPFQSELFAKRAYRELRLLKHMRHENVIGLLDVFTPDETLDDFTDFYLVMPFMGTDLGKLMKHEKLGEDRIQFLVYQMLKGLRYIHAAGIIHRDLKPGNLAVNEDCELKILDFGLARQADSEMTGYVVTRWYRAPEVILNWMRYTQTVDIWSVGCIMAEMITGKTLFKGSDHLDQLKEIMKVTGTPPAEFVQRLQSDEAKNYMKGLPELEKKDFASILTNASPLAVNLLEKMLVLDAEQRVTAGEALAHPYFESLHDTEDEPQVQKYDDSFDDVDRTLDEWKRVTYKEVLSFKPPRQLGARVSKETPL

[4] = molecular target: T2, Serine/threonine-protein kinase Chk1 (Homo sapiens) (UniProt O14757); test: Inhibition of CHK1 at 10 uM by HTRF assay relative to control; how it was run: as §1
T2 sequence (whole entry): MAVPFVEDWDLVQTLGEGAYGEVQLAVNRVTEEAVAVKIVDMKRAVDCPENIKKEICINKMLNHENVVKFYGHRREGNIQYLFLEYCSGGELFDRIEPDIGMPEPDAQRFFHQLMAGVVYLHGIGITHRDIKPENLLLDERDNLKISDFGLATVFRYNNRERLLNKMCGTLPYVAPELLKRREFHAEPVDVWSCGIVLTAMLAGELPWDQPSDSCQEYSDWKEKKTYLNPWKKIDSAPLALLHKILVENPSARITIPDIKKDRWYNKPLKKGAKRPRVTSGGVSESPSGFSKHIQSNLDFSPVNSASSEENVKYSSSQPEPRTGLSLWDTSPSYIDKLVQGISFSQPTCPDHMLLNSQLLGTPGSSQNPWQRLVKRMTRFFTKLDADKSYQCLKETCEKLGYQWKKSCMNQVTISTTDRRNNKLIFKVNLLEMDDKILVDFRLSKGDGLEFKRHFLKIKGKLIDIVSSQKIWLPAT

[5] = molecular target: Epidermal growth factor receptor (Homo sapiens) (UniProt P00533); test: Inhibition of EGFR at 10 uM by HTRF assay relative to control; how it was run: as §1
[6] = molecular target: Rho-associated protein kinase 2 (Homo sapiens) (UniProt O75116); test: Inhibition of ROCK2 at 10 uM by HTRF assay relative to control; how it was run: as §1
[7] = molecular target: Cyclin-dependent kinase 1 (Homo sapiens) (UniProt P06493); test: Inhibition of CDK1 at 10 uM by HTRF assay relative to control; how it was run: as §1
[8] = molecular target: T3, Inhibitor of nuclear factor kappa-B kinase subunit beta (Homo sapiens) (UniProt O14920); test: Inhibition of IKK-beta at 10 uM by HTRF assay relative to control; how it was run: as §1
T3 sequence (whole entry): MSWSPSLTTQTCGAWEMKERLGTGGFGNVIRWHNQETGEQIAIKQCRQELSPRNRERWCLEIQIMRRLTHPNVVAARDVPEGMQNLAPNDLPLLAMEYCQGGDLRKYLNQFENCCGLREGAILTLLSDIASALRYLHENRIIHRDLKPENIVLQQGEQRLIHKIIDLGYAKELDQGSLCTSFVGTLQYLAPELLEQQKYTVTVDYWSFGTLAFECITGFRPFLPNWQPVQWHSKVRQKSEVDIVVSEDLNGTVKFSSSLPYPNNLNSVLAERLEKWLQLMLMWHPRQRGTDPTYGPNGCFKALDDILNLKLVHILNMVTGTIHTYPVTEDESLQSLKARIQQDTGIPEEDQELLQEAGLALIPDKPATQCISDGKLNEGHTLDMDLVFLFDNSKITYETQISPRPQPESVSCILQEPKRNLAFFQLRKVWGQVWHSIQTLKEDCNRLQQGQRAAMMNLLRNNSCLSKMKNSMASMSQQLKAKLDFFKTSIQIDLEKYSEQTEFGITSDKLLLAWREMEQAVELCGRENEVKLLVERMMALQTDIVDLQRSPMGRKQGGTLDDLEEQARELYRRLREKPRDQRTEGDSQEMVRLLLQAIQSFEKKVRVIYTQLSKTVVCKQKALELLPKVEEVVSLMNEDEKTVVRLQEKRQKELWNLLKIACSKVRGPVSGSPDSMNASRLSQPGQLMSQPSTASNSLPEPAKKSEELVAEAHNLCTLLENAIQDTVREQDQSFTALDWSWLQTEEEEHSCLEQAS

[9] = molecular target: Tyrosine-protein kinase Lyn (Homo sapiens) (UniProt P07948); test: Inhibition of Lyn at 10 uM by HTRF assay relative to control; how it was run: as §1
[10] = molecular target: Tyrosine-protein kinase Fes/Fps (Homo sapiens) (UniProt P07332); test: Inhibition of FES at 10 uM by HTRF assay relative to control; how it was run: as §1
[11] = molecular target: Serine/threonine-protein kinase Chk2 (Homo sapiens) (UniProt O96017); test: Inhibition of CHK2 at 10 uM by HTRF assay relative to control; how it was run: as §1
[12] = molecular target: Receptor-type tyrosine-protein kinase FLT3 (Homo sapiens) (UniProt P36888); test: Inhibition of FLT3 at 10 uM by HTRF assay relative to control; how it was run: as §1
[13] = molecular target: Protein kinase C gamma type (Homo sapiens) (UniProt P05129); test: Inhibition of PKCgamma at 10 uM by HTRF assay relative to control; how it was run: as §1
[14] = molecular target: High affinity nerve growth factor receptor (Homo sapiens) (UniProt P04629); test: Inhibition of TrkA at 10 uM by HTRF assay relative to control; how it was run: as §1
[15] = Inhibition of IRK at 10 uM by HTRF assay relative to control; how it was run: as §1
[16] = molecular target: Ribosomal protein S6 kinase beta-1 (Homo sapiens) (UniProt P23443); test: Inhibition of p70S6K at 10 uM by HTRF assay relative to control; how it was run: as §1
[17] = molecular target: Mitogen-activated protein kinase 9 (Homo sapiens) (UniProt P45984); test: Inhibition of JNK2 at 10 uM by HTRF assay relative to control; how it was run: as §1

Sequence of High affinity nerve growth factor receptor (Homo sapiens) (P04629 33-796 limits assumed): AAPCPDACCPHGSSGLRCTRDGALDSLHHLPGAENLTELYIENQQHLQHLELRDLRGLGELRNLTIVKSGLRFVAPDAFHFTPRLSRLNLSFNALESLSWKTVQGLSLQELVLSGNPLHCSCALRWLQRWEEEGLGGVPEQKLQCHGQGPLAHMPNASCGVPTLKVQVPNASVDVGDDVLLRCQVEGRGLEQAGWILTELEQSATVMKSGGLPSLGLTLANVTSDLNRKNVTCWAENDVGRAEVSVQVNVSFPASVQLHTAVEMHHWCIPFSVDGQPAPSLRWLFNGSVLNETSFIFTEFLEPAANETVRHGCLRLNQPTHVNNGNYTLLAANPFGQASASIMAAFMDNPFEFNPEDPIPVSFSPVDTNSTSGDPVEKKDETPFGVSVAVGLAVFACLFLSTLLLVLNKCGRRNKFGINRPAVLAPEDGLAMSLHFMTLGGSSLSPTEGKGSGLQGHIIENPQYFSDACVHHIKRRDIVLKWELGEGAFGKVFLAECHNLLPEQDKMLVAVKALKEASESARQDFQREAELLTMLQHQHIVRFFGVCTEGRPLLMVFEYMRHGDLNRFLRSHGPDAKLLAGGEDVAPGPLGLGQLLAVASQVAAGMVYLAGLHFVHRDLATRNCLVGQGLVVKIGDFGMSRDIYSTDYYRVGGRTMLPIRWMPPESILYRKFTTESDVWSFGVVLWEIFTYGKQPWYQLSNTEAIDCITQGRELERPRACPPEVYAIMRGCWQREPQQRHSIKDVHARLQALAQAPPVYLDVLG
Sequence of Serine/threonine-protein kinase Chk2 (Homo sapiens) (O96017 whole entry): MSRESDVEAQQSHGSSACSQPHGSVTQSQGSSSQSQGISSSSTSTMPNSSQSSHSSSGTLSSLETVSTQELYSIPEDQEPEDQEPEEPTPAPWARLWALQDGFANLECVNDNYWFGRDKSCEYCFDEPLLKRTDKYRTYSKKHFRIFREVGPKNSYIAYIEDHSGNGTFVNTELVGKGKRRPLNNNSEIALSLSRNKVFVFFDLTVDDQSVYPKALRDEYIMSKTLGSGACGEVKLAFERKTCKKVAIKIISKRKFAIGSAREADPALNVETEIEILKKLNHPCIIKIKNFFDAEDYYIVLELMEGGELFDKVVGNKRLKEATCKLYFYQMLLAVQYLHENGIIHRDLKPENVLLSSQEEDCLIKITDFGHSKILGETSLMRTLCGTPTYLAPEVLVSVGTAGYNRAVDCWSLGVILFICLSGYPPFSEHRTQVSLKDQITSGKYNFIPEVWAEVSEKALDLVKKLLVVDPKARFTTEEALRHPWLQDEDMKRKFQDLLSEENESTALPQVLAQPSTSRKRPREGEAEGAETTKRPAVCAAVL
Sequence of Ribosomal protein S6 kinase beta-1 (Homo sapiens) (P23443 whole entry, looked up): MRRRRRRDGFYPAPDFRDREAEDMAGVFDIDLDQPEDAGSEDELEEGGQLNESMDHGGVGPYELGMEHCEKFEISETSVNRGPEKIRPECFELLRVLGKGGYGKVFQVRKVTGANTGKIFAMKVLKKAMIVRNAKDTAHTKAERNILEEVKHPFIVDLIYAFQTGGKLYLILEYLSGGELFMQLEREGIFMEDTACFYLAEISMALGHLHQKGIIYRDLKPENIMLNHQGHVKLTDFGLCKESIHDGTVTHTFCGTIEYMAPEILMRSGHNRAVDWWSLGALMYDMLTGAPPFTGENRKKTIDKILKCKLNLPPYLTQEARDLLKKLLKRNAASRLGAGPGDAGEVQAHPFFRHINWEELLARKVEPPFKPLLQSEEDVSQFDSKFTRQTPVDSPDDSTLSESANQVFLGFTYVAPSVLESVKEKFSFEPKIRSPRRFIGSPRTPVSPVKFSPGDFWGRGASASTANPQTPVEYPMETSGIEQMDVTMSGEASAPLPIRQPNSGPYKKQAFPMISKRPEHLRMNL
Sequence of Tyrosine-protein kinase Lyn (Homo sapiens) (P07948 2-512 limits assumed): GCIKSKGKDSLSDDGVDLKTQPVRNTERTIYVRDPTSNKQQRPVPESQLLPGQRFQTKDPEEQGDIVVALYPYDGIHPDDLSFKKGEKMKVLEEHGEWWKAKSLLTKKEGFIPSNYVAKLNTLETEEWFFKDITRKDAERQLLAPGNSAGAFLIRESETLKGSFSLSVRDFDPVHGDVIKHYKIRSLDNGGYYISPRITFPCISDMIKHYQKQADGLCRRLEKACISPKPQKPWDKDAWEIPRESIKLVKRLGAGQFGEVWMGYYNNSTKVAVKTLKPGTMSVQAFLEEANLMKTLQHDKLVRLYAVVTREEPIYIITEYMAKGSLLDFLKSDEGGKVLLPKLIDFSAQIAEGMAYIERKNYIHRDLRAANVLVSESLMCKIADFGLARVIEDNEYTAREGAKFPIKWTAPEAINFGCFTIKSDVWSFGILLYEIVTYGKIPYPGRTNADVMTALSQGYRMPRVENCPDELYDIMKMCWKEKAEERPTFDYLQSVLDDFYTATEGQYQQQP
Sequence of Tyrosine-protein kinase Fes/Fps (Homo sapiens) (P07332 whole entry): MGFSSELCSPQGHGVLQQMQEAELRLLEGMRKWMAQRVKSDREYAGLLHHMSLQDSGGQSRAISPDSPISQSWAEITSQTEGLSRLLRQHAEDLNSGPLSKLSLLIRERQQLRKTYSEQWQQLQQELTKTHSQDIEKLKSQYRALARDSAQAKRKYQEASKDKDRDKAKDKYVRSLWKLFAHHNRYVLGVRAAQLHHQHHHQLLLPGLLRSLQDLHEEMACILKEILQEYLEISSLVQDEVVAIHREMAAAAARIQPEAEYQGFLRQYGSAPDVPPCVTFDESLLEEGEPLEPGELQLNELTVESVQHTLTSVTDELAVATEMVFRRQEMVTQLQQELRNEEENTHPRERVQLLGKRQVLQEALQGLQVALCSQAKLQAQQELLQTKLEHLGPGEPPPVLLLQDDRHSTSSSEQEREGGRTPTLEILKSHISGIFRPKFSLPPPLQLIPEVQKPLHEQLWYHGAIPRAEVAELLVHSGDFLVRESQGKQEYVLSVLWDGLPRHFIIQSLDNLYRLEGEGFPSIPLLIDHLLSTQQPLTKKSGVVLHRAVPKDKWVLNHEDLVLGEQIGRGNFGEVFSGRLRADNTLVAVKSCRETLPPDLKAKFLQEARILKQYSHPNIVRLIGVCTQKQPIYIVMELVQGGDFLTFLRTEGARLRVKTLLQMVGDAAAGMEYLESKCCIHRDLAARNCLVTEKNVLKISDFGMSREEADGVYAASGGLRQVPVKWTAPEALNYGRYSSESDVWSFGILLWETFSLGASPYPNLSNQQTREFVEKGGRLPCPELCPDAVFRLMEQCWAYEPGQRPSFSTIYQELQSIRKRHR
Sequence of Receptor-type tyrosine-protein kinase FLT3 (Homo sapiens) (P36888 whole entry): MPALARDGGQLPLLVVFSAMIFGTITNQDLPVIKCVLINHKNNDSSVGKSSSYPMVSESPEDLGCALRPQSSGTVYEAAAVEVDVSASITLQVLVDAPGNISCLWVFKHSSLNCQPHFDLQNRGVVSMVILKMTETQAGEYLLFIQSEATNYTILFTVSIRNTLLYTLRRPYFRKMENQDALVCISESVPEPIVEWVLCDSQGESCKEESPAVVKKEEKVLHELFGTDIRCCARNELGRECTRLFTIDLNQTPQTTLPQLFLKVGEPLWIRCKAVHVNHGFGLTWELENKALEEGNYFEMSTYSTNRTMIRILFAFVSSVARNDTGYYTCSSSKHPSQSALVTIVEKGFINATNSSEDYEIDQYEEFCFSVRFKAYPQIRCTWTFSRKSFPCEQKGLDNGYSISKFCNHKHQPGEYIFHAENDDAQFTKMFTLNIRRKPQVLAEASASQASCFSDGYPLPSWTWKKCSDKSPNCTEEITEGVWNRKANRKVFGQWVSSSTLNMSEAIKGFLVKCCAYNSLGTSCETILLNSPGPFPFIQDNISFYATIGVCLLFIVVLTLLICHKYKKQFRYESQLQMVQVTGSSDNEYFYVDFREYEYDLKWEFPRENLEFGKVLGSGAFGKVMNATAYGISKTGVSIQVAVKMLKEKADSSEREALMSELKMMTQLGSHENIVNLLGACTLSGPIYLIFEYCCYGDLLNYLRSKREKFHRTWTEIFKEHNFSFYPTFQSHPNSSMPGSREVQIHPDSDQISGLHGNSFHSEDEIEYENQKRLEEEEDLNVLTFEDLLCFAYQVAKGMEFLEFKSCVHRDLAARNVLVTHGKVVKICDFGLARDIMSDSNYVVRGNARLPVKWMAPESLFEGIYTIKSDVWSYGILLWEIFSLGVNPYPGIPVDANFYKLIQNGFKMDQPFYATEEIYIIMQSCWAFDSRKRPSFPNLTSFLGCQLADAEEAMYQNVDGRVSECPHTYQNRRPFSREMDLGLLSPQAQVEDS

Row | Structure (SMILES) | inhibition [1] | inhibition [2] | inhibition [3] | inhibition [4] | inhibition [5] | inhibition [6] | inhibition [7] | inhibition [8] | inhibition [9] | inhibition [10] | inhibition [11] | inhibition [12] | inhibition [13] | inhibition [14] | inhibition [15] | inhibition [16] | inhibition [17]
1 | Nc1nc(Nc2ccc3ncsc3c2)cc(N2CCC[C@H]2C(=O)NCCc2cccc(I)c2)n1 | 0% | 0% | 2% | 3% | 0% | 1% | 0% | 4% | 13% | 8% | 1% | 11% | 0% | 5% | 0% | 10% | 5%
2 | O=C(NC1Cc2ccccc2C1)c1cccc(Nc2ccnc(N3CCN(c4ccccc4)CC3)n2)c1 | 0% | 0% | 2% | 2% | 0% | 1% | 0% | 1% | 4% | 5% | 1% | 0% | 3% | 5% | 0% | 9% | 3%
3 | Cc1ccc(CN2CCN(c3nccc(C(C#N)c4ccccn4)n3)CC2)cc1 (configuration not stated) | 0% | 0% | 0% | 8% | 0% | 0% | 0% | 7% | 3% | 3% | 0% | 0% | 4% | 5% | 0% | 11% | 3%
4 | O=C(C1CCN(c2nccc(Nc3ccccc3)n2)CC1)N1CC[C@@H](O)C1 | 4% | 0% | 0% | 4% | 0% | 0% | 0% | – | 14% | 2% | 0% | 0% | 5% | 12% | 0% | 10% | 5%
5 | O=C(COc1ccccc1)N1CCN(c2nccc(Nc3ccc4ncsc4c3)n2)CC1 | 54% | 0% | 5% | 4% | 81% | 7% | 0% | 10% | 12% | 18% | 6% | 0% | 14% | 9% | 0% | 15% | 44%
6 | Cc1cccc(CN2CCN(c3cc(N(C)c4cccc(C)c4)ncn3)CC2)c1 | 7% | 0% | 2% | 0% | 0% | 1% | 0% | 1% | 3% | 4% | 2% | 0% | 2% | 4% | 0% | 10% | 5%
7 | Cc1cccc(Nc2nccc(Nc3cccc(C(=O)NCc4ccc(N(C)C)cc4)c3)n2)c1 | 33% | 5% | 0% | 6% | 0% | 4% | 0% | 2% | 9% | 10% | 0% | 54% | 0% | 7% | 0% | 9% | 4%
8 | CN(C)CC(C)(C)CNC(=O)[C@@H]1CCCN1c1nccc(Nc2ccccc2)n1 | 4% | 0% | 2% | 6% | 0% | 0% | 0% | 5% | 13% | 20% | 0% | 0% | 2% | 6% | 0% | 13% | 2%
9 | COc1ccc(NC(=O)Cc2ccc(Nc3cc(N(C)c4cccc(C)c4)ncn3)cc2)cn1 | 4% | 0% | 1% | 4% | 62% | 0% | 0% | 0% | 18% | 0% | 1% | 11% | 5% | 10% | 0% | 6% | 2%
10 | Cc1cccc(Oc2ccnc(N3CCN(CC(=O)Nc4cccc5c4CCCC5)CC3)n2)c1 | 0% | 0% | 0% | 5% | 0% | 0% | 0% | 0% | 1% | 23% | 3% | 0% | 5% | 10% | 0% | 14% | 2%
11 | Cc1cccc(Nc2ncnc3c2CN(C(=O)c2ccc(N(C)C)c4ccccc24)CC3)c1 | 10% | 0% | 2% | 3% | 31% | 1% | 0% | 4% | 9% | 3% | 2% | 0% | 2% | 8% | 0% | 0% | 1%
12 | O=C(CN1CCN(c2ncnc3c2CN(Cc2ccccc2)CC3)CC1)Nc1cc(F)ccc1F | 9% | 0% | 0% | 0% | 0% | 0% | 0% | 0% | 2% | 11% | 5% | 0% | 0% | 10% | 0% | 8% | 1%
13 | CN(C)CC(C)(C)CNC(=O)C1CCN(c2cc(N3CCOCC3)nc(N)n2)CC1 | 3% | 0% | 2% | 8% | 0% | 0% | 0% | 6% | 7% | 3% | 2% | 0% | 3% | 7% | 0% | 6% | 1%
14 | CC(=O)N1CCN(C(=O)c2cccc(Nc3cc(N(C)c4cccc(C)c4)ncn3)c2)CC1 | 1% | 14% | 3% | 2% | 99% | 0% | 0% | 1% | 29% | 18% | 0% | 29% | 5% | 12% | 0% | 4% | 7%
